Laboratory results taken from ChEMBL document CHEMBL3425497, “Discovery of (R)-1-(3-((2-chloro-4-(((2-hydroxy-2-(8-hydroxy-2-oxo-1,2-dihydroquinolin-5-yl)ethyl)amino)methyl)-5-methoxyphenyl)amino)-3-oxopropyl)piperidin-4-yl [1,1'-biphenyl]-2-ylcarbamate (TD-5959, GSK961081, batefenterol): first-in-class dual pharmacology multivalent muscarinic antagonist and …” (J Med Chem, 2015).
Activity calls are given as the source filed them. The rule behind the calls is not given here.

How the values were obtained:
[1] = molecular target: Beta-2 adrenergic receptor (Homo sapiens, UniProt P07550); assay: Agonist activity at human beta2 adrenergic receptor expressed in HEK293 cells assessed as cAMP accumulation using [125I]cAMP by scintillation counting; format: functional, cell-based
[2] = molecular target: Muscarinic acetylcholine receptor M3 (Homo sapiens, UniProt P20309); assay: Displacement of [3H]NMS from human muscarinic M3 receptor expressing CHO-K1 cells incubated for 60 mins or 6 hrs by liquid scintillation counting; format: cell-based
Cavia porcellus [3] = assay: Bronchoprotection in male Duncan Hartley guinea pig bronchoconstriction einthoven model assessed as inhibition of methacholine-induced bronchoconstriction at 100 microg/ml, inhalation after 24 hrs by in vivo muscarinic antagonist and beta2 agonist activity assay; format: functional; parameters: scale not given: the % may be the effect or the level left
Procedure, shortened: (§1)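 Einthoven bronchoprotection in guinea pigs, read as % bronchoprotection 24 h after inhaled dosing. The TFA salt was used in the initial experiments. For one compound, the edisylate salt was compared with the TFA form. Group sizes were n = 3–8.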

Cavia porcellus [4] = assay: Bronchoprotection in male Duncan Hartley guinea pig bronchoconstriction einthoven model assessed as inhibition of methacholine-induced bronchoconstriction at 100 microg/ml, inhalation after 24 hrs by in vivo beta2 adrenergic receptor agonist activity assay; format: functional; parameters: scale not given: the % may be the effect or the level left; procedure, shortened: as §1
Cavia porcellus [5] = assay: Bronchoprotection in male Duncan Hartley guinea pig bronchoconstriction einthoven model assessed as inhibition of methacholine-induced bronchoconstriction at 100 microg/ml, inhalation after 24 hrs by in vivo muscarinic acetylcholine receptor antagonist activity assay; format: functional; parameters: scale not given: the % may be the effect or the level left; procedure, shortened: as §1
Cavia porcellus [6] = assay: Bronchoprotection in male Duncan Hartley guinea pig bronchoconstriction einthoven model assessed as inhibition of methacholine-induced bronchoconstriction at 10 microg/ml, inhalation after 1.5 hrs by in vivo muscarinic acetylcholine receptor antagonist activity assay; format: functional; parameters: scale not given: the % may be the effect or the level left
Procedure, shortened: (§2)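 Guinea pig Einthoven bronchoprotection model after test compound dosing (TFA salt in initial experiments). % bronchoprotection was scored separately as MA, BA and combined MABA activity, at 1.5 h or 24 h postdose; n = 3–8 animals per group.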

Cavia porcellus [7] = assay: Bronchoprotection in male Duncan Hartley guinea pig bronchoconstriction einthoven model assessed as inhibition of methacholine-induced bronchoconstriction at 10 microg/ml, inhalation after 24 hrs by in vivo muscarinic acetylcholine receptor antagonist activity assay; format: functional; parameters: scale not given: the % may be the effect or the level left; procedure, shortened: as §2
Cavia porcellus [8] = assay: Bronchoprotection in male Duncan Hartley guinea pig bronchoconstriction einthoven model assessed as inhibition of methacholine-induced bronchoconstriction at 10 microg/ml, inhalation after 24 hrs by in vivo muscarinic antagonist and beta2 agonist activity assay; format: functional, organism-based; procedure, shortened: as §2
Cavia porcellus [9] = assay: Bronchoprotection in male Duncan Hartley guinea pig bronchoconstriction einthoven model assessed as inhibition of methacholine-induced bronchoconstriction at 10 microg/ml, inhalation after 24 hrs by in vivo beta2 adrenergic receptor agonist activity assay; format: functional, organism-based; procedure, shortened: as §2
Cavia porcellus [10] = assay: Bronchoprotection in male Duncan Hartley guinea pig bronchoconstriction einthoven model assessed as inhibition of methacholine-induced bronchoconstriction at 10 microg/ml, inhalation after 1.5 hrs by in vivo beta2 adrenergic receptor agonist activity assay; format: functional, organism-based; procedure, shortened: as §2
Cavia porcellus [11] = species: Cavia porcellus; assay: Antisialagogue activity in guinea pig assessed as inhibition of pilocarpine-induced sialagogue response at 10 ug/ml, inhalation after 1.5 hrs; format: functional
Cavia porcellus [12] = assay: Bronchoprotection in male Duncan Hartley guinea pig bronchoconstriction einthoven model assessed as inhibition of methacholine-induced bronchoconstriction at 10 microg/ml, inhalation after 1.5 hrs by in vivo muscarinic antagonist and beta2 agonist activity assay; format: functional, organism-based; procedure, shortened: as §2
Cavia porcellus [13] = assay: Bronchoprotection in male Duncan Hartley guinea pig bronchoconstriction einthoven model assessed as inhibition of methacholine-induced bronchoconstriction at 100 microg/ml, inhalation after 1.5 hrs by in vivo muscarinic acetylcholine receptor antagonist activity assay; format: functional; parameters: scale not given: the % may be the effect or the level left
Cavia porcellus [14] = species: Cavia porcellus; assay: Antisialagogue activity in guinea pig assessed as inhibition of pilocarpine-induced sialagogue response at 100 ug/ml, inhalation after 1.5 hrs; format: functional
Procedure, shortened: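 Guinea pigs were pretreated with test compound by inhalation. At 1.5 h post-dose they were challenged with pilocarpine. The sialagogue (salivation) response was recorded as % inhibition.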

Cavia porcellus [15] = assay: Bronchoprotection in male Duncan Hartley guinea pig bronchoconstriction einthoven model assessed as inhibition of methacholine-induced bronchoconstriction at 100 microg/ml, inhalation after 1.5 hrs by in vivo muscarinic antagonist and beta2 agonist activity assay; format: functional; parameters: scale not given: the % may be the effect or the level left
Cavia porcellus [16] = assay: Bronchoprotection in male Duncan Hartley guinea pig bronchoconstriction einthoven model assessed as inhibition of methacholine-induced bronchoconstriction at 100 microg/ml, inhalation after 1.5 hrs by in vivo beta2 adrenergic receptor agonist activity assay; format: functional; parameters: scale not given: the % may be the effect or the level left

Chain of Muscarinic acetylcholine receptor M3 (P20309 whole entry): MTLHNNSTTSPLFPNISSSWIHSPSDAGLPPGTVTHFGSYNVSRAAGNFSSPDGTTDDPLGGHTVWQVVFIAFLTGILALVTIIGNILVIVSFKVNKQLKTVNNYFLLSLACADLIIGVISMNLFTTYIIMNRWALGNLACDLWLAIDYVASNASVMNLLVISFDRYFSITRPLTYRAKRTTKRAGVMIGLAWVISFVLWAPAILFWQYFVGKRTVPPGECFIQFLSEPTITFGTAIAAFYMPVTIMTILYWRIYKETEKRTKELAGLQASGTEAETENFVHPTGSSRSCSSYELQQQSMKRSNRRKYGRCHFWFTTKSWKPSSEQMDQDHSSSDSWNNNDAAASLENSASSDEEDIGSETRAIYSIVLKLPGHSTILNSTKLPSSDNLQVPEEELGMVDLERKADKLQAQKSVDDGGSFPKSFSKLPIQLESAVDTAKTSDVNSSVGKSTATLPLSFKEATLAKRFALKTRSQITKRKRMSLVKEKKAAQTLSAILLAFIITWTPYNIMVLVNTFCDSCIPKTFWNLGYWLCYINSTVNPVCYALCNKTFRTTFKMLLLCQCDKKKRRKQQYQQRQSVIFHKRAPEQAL
Chain of Beta-2 adrenergic receptor (P07550 whole entry): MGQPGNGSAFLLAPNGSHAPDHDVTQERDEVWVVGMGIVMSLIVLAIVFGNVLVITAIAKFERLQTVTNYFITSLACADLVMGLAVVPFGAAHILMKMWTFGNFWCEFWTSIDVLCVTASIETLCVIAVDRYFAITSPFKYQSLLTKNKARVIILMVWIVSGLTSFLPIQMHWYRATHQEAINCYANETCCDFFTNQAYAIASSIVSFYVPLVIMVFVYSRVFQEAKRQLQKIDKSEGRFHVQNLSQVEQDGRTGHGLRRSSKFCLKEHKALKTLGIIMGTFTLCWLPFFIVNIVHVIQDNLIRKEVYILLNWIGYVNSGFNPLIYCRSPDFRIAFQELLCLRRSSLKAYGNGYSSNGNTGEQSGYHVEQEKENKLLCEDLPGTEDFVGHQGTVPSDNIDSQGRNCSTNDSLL

SMILES | EC50 [1] | Ki [2] | Activity (Cavia porcellus [4]) | Activity (Cavia porcellus [5]) | also measured
COc1ccc(CCNC[C@H](O)c2ccc(O)c3[nH]c(=O)ccc23)cc1NC(=O)CCN1CCC(OC(=O)Nc2ccccc2-c2ccccc2)CC1 | 1.26 nM | 7.94 nM |  |  | 
COc1ccc(NC(=O)CCN2CCC(OC(=O)Nc3ccccc3-c3ccccc3)CC2)cc1CCNC[C@H](O)c1ccc(O)c2[nH]c(=O)ccc12 | 0.794 nM | 2 nM |  |  | 
Cc1cc(CNC[C@H](O)c2ccc(O)c3[nH]c(=O)ccc23)ccc1NC(=O)CCN1CCC(OC(=O)Nc2ccccc2-c2ccccc2)CC1 | 0.2 nM | 0.0501 nM | 20% | 92% | Activity (Cavia porcellus [3]): 96%
C[N+]1(C)[C@@H]2C[C@@H](OC(=O)C(O)(c3cccs3)c3cccs3)C[C@H]1[C@@H]1O[C@@H]12 [TIOTROPIUM] |  |  |  |  | Activity (Cavia porcellus [6]): 90%; Activity (Cavia porcellus [7]): 75%; Activity (Cavia porcellus [8]): inactive; Activity (Cavia porcellus [9]): inactive; Activity (Cavia porcellus [10]): inactive; inhibition (INH) (Cavia porcellus [11]): 99%; Activity (Cavia porcellus [12]): inactive
O=C(CCN1CCC(OC(=O)Nc2ccccc2-c2ccccc2)CC1)Nc1cccc(CCNC[C@H](O)c2ccc(O)c3[nH]c(=O)ccc23)c1 | 0.1 nM | 1 nM | 46% | 51% | Activity (Cavia porcellus [13]): 77%; Activity (Cavia porcellus [3]): 72%; inhibition (INH) (Cavia porcellus [14]): 23%; Activity (Cavia porcellus [15]): 93%; Activity (Cavia porcellus [16]): 80%
COc1cc(N(C)C(=O)CCN2CCC(OC(=O)Nc3ccccc3-c3ccccc3)CC2)ccc1CNC[C@H](O)c1ccc(O)c2[nH]c(=O)ccc12 | 50.1 nM | 0.631 nM |  |  | 
Cc1cc(NC(=O)CCN2CCC(OC(=O)Nc3ccccc3-c3ccccc3)CC2)ccc1CNC[C@H](O)c1ccc(O)c2[nH]c(=O)ccc12 | 0.2 nM | 1.26 nM |  |  | 
O=C(Nc1ccccc1-c1ccccc1)OC1CCN(CCNC(=O)c2ccc(CNC[C@H](O)c3ccc(O)c4[nH]c(=O)ccc34)cc2)CC1 | 0.501 nM | 0.631 nM | 20% | 74% | 
COc1c(CNC[C@H](O)c2ccc(O)c3[nH]c(=O)ccc23)ccc(NC(=O)CCN2CCC(OC(=O)Nc3ccccc3-c3ccccc3)CC2)c1Cl | 0.398 nM | 0.631 nM |  |  | 
COc1cc(NC(=O)CCN2CCC(OC(=O)Nc3ccccc3-c3ccccc3)CC2)c(C)cc1CNC[C@H](O)c1ccc(O)c2[nH]c(=O)ccc12 | 0.316 nM | 0.316 nM |  |  | 
COc1cc(C(=O)NCCN2CCC(OC(=O)Nc3ccccc3-c3ccccc3)CC2)ccc1CNC[C@H](O)c1ccc(O)c2[nH]c(=O)ccc12 | 1.58 nM | 6.31 nM |  |  | 
O=C(CCN1CCC(OC(=O)Nc2ccccc2-c2ccccc2)CC1)Nc1ccc(CNC[C@H](O)c2ccc(O)c3[nH]c(=O)ccc23)cc1 | 0.251 nM | 0.0794 nM | -2% | 98% | inhibition (INH) (Cavia porcellus [14]): 82%; Activity (Cavia porcellus [16]): 47%
Cc1cc(CNC[C@H](O)c2ccc(O)c3[nH]c(=O)ccc23)ccc1N(C)C(=O)CCN1CCC(OC(=O)Nc2ccccc2-c2ccccc2)CC1 | 3.98 nM | 0.2 nM |  |  | 
NC(=O)C(c1ccccc1)(c1ccccc1)[C@@H]1CCN(CCc2ccc3c(c2)CCO3)C1 [DARIFENACIN] |  |  | 43% | 72% | Activity (Cavia porcellus [13]): inactive; Activity (Cavia porcellus [3]): inactive; Activity (Cavia porcellus [15]): inactive; Activity (Cavia porcellus [16]): 74%
O=C(Nc1ccccc1-c1ccccc1)OC1CCN(CCCCCCCCCNC[C@H](O)c2ccc(O)c3[nH]c(=O)ccc23)CC1 |  |  | 10% | 72% | Activity (Cavia porcellus [13]): 94%; Activity (Cavia porcellus [16]): 63%
COc1c(CNC[C@H](O)c2ccc(O)c3[nH]c(=O)ccc23)ccc(NC(=O)CCN2CCC(OC(=O)Nc3ccccc3-c3ccccc3)CC2)c1C | 0.251 nM | 0.501 nM |  |  | 
O=C(CCN1CCC(OC(=O)Nc2ccccc2-c2ccccc2)CC1)Nc1ccc(CNC[C@H](O)c2ccc(O)c3[nH]c(=O)ccc23)cc1Cl | 0.251 nM | 0.2 nM | 25% |  | 
COc1cc(CNC[C@H](O)c2ccc(O)c3[nH]c(=O)ccc23)ccc1NC(=O)CCN1CCC(OC(=O)Nc2ccccc2-c2ccccc2)CC1 | 0.501 nM | 1.58 nM | 33% | 22% | 
O=C(CCN1CCC(OC(=O)Nc2ccccc2-c2ccccc2)CC1)N[C@H]1CC[C@H](CNC[C@H](O)c2ccc(O)c3[nH]c(=O)ccc23)CC1 | 0.158 nM | 0.316 nM |  |  | 
COc1cc(N(C)C(=O)CCN2CCC(OC(=O)Nc3ccccc3-c3ccccc3)CC2)c(Cl)cc1CNC[C@H](O)c1ccc(O)c2[nH]c(=O)ccc12 | 0.794 nM | 0.316 nM |  |  | 
Cc1cc(C(=O)NCCN2CCC(OC(=O)Nc3ccccc3-c3ccccc3)CC2)c(C)cc1CNC[C@H](O)c1ccc(O)c2[nH]c(=O)ccc12 | 0.158 nM | 3.16 nM |  |  | 
O=C(CCN1CCC(OC(=O)Nc2ccccc2-c2ccccc2)CC1)NCCCCCNC[C@H](O)c1ccc(O)c2[nH]c(=O)ccc12 | 0.126 nM | 0.1 nM |  |  | 
COc1cc(NC(=O)CCN2CCC(OC(=O)Nc3ccccc3-c3ccccc3)CC2)ccc1CNC[C@H](O)c1ccc(O)c2[nH]c(=O)ccc12 | 0.251 nM | 0.158 nM | 72% | 81% | Activity (Cavia porcellus [13]): 94%; inhibition (INH) (Cavia porcellus [14]): -3%; Activity (Cavia porcellus [16]): 70%
CN(CCN1CCC(OC(=O)Nc2ccccc2-c2ccccc2)CC1)C(=O)c1ccc(CNC[C@H](O)c2ccc(O)c3[nH]c(=O)ccc23)cc1 | 0.251 nM | 0.794 nM |  |  | 
O=C(CCN1CCC(OC(=O)Nc2ccccc2-c2ccccc2)CC1)Nc1ccc(CNC[C@H](O)c2ccc(O)c3[nH]c(=O)ccc23)c(Cl)c1 | 0.501 nM | 0.2 nM |  |  | 
